# Screening results (PubChem BioAssay)
# Hits are enriched below; roughly 2.2% of the tested compounds scored in any of these assays.
# PfGluPho inh – PfG6PD (Plasmodium falciparum) enzyme inhibition; PfGluPho enzyme, NADPH resazurin-diaphorase fluorescence; 0.78% of 350,000 active; inhibition, % at 20 µM; AID 504690;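 active = inhibition reaching at least a set limit at 20 µM in the primary screen, cut at about 59% in these data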
# HKDC1 inhibitor – HKDC1 (human) hexokinase inhibition | Q2TB90 | recombinant HKDC1, G6PDH/diaphorase resazurin coupled fluorescence | inhibition, % at 20 µM | 0.16% of 340,000 active;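 active = inhibition above about 35% when tested at 20 µM, limit read from the data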
#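 Test system: HK5 enzyme. Quantity: 5 µg/mL HK5 final. Reagent: glucose and ATP substrates. Schedule: 90 min reaction incubation at room temperature, dark. Technique: resazurin-to-resorufin fluorescence via G6PDH and diaphorase coupling, 525/613 nm. Control set: DMSO wells with and without enzyme mix.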
# PfM18AAP inh-1 – PfM18AAP enzyme inhibition. inhibition, % at 7.35 µM. recombinant PfM18AAP, H-Glu-NHMec fluorogenic cleavage. 1.2% of 290,000 active. AID 1822;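 active = inhibition above the campaign mean inhibition over all tested compounds plus 3 SD, cut at about 28% in these data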
# Neddyl block – blocks human cullin neddylation; P61081+Q13564; TR-FRET cullin neddylation, biochemical; inhibition, % at 25 µM; 0.58% of 360,000 active; AID 651699; in the data active = inhibition above about 36%
# PfM18AAP inh-2 – PfM18AAP inhibition, confirmation. inhibition, % at 7.35 µM. shares compounds with PfM18AAP inh-1. recombinant PfM18AAP, H-Glu-NHMec fluorogenic cleavage. AID 2170. 28% of 2,400 active;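 active = mean inhibition over replicate wells above the hit cutoff set for the earlier primary screen, cut at about 29% in these data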
# CTSL1 confirm – counter-screen for PFM18AAP inhibitors: confirmation of human cathepsin L inhibitors; 2,400 tested, under 10 active; inhibition, % at 5.96 µM; purified cathepsin L1, Z-Leu-Arg-MCA fluorescence; AID 2178; shares compounds with PfM18AAP inh-1;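 active = average inhibition across replicates above the hit cutoff set in the earlier primary screen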
# Hits are given with their value; i = inactive; nt = no result given.
SMILES,PfGluPho inh,HKDC1 inhibitor,PfM18AAP inh-1,Neddyl block,PfM18AAP inh-2,CTSL1 confirm
CC(=O)c1c(O)cc(C)n(Nc2nc(C)cc(C)n2)c1=O,i,i,34,i,i,i
CC1(OC(=O)C2CCCC2)C(=O)C=C2C=C(c3ccsc3)OC=C2C1=O (stereo unspecified),i,i,nt,i,nt,nt
C/C(=N\Nc1nc(N)cc(Cl)n1)c1cccc([N+](=O)[O-])c1,i,i,34,i,i,i
COCCN=c1scc(-c2ccco2)n1/N=C/c1ccc(O)c(O)c1O,i,i,36,i,i,i
CCOc1ccc(NC(=O)C2CCCN(c3cnccn3)C2)cc1 (stereo unspecified),i,i,i,i,nt,nt
COc1ccc2c(c1)S/C(=C\C(=O)c1ccncc1)N2C,i,i,39,i,i,i
O=c1cc(-c2ccc(O)cc2)oc2cc(O)c(C3OC(CO)C(O)C(O)C3O)c(O)c12 (stereo unspecified),i,i,44,i,i,i
CCc1ccc(NC(=O)NNC(=O)c2cc3ccccc3cc2O)cc1,i,i,i,i,nt,nt
COc1cc(OC)c(C(=O)C=Cc2ccc(OC)c(OC)c2)c(OC)c1,i,i,nt,i,nt,nt
COc1ccc2oc(C(=O)OCC(=O)N3CCCC(C)C3)c(C)c2c1 (stereo unspecified),i,i,nt,nt,nt,nt
Cc1c(C)c2ccc(OCC(=O)N3CC[C@@]4(O)CCCC[C@H]4C3)c(C)c2oc1=O,i,i,i,nt,nt,nt
COc1ccc(OC)c(-c2cc(C(=O)N/N=C/c3cc(OC)c(OC)cc3OC)c3ccccc3n2)c1,i,i,nt,nt,nt,nt
C=CCn1c(SCC(=O)c2ccc(O)c(O)c2)nnc1-c1cccc(C)c1,i,i,nt,i,nt,nt
N=c1c(C(=O)NCc2ccccc2)cc2c(=O)n3ccccc3nc2n1Cc1ccco1,i,i,i,nt,nt,nt
CCN1CCc2c(sc(NC(=O)c3ccc(S(=O)(=O)N(CC)c4ccccc4)cc3)c2C(N)=O)C1,i,i,36,i,i,i
O=C(NNc1cccc(Cl)n1)Nc1ccccc1,i,i,59,i,43,i
Cc1[nH]c2ccccc2c1/C=N/Nc1ccc([N+](=O)[O-])cc1,i,i,34,i,i,i
CCN(CC)C(=O)[C@H]1C[C@H](CC(=O)NCCC2=CCCCC2)C(=O)N2CCc3c([nH]c4ccc(Cl)cc34)[C@]12C,i,i,nt,i,nt,nt
O=C1NN(c2ccccc2)C(=O)/C1=C\c1coc2ccc(O)cc2c1=O,i,i,37,i,i,i
CCOC(=O)c1cc2c(OC)c(OC)ccc2c2[nH]cc(C#N)c(=O)c12,i,nt,nt,nt,nt,nt
N#CCC(=O)Nc1ccc(C(=O)OCC(=O)NC2CCCc3ccccc32)cc1 (stereo unspecified),i,i,nt,i,nt,nt
COc1cccc(NC(=O)CN(C)CC(=O)c2c(C)[nH]c3ccccc23)c1,i,i,nt,i,nt,nt
CNC(=O)NC(=O)CSc1ccc(S(=O)(=O)N2CCOCC2)cn1,i,i,nt,i,nt,nt
O=C(NCCc1ccccc1F)C1CCC(=O)N(CCCN2CCCC2=O)C1 (stereo unspecified),i,i,i,i,nt,nt
CCOC(=O)c1ccc(S(=O)(=O)NCCNCc2ccccc2)cc1,i,i,nt,i,nt,nt
SMILES,PfGluPho inh,HKDC1 inhibitor,PfM18AAP inh-1,Neddyl block,PfM18AAP inh-2,CTSL1 confirm
Cc1cccc(NC(=O)c2nc[nH]c2C(=O)N(C)Cc2ccccc2)c1,i,i,nt,i,nt,nt
CCNC(=O)/C(C#N)=C/c1c(N2CCCCCC2)nc2ccccn2c1=O,i,i,i,nt,nt,nt
CN1/C(=C/C(=O)c2cccs2)Sc2ccccc21,nt,nt,49,i,i,i
COC(=O)C1=C(C(=O)c2ccc(C)cc2)C(c2ccc(OC)c(OC)c2)n2nnnc2N1 (stereo unspecified),i,i,47,i,i,i
COCCN(C(=O)CCC(=O)Nc1ccccn1)C(C(=O)NCCC(C)C)c1ccc(C)cc1 (stereo unspecified),i,i,i,i,nt,nt
Cc1ccc(NC(=O)NNc2cccc(Cl)n2)cc1,i,i,53,i,i,i
Cc1ccnc(NC(=S)N2CCN(c3cccc(C(F)(F)F)c3)CC2)c1,i,i,39,i,i,i
COc1ccc(NC(=O)n2nc(OC(=O)c3cccs3)cc2N)cc1,i,i,50,i,i,i
C=CCn1c(SCC(=O)c2ccc(O)c(O)c2)nnc1-c1cccnc1,i,i,54,i,i,i
CC(=O)NC(=S)Nc1ccc(NC(=S)NC(=O)/C=C/c2ccco2)cc1,i,i,i,i,nt,nt
Nc1ccccc1O,i,i,nt,i,nt,nt
C=CCn1c(SCC(=O)c2ccc(O)c(O)c2)nnc1-c1ccccc1OC,i,i,49,i,34,i
O=C(CN1CCCCC1)Nc1ccc(S(=O)(=O)N2CCCCCC2)cc1,i,i,i,i,nt,nt
Oc1ccc(/C=N/n2c(-c3ccco3)csc2=Nc2cccnc2)c(O)c1,i,i,i,i,nt,nt
COCCN(CCOC)Cc1c(O)ccc2c1O/C(=C\c1ccco1)C2=O,i,i,38,i,i,i
CCN1CCc2c(sc(NC(=S)NC(=O)c3ccccc3)c2C#N)C1,i,i,38,i,i,i
CC(C)N(C(=O)[C@H]1C[C@H](CC(=O)NCCCn2ccnc2)C(=O)N2CCc3c([nH]c4cc(CCC(=O)N(C)C)ccc34)[C@]12C)C(C)C,i,i,nt,i,nt,nt
NC(=S)NNC(=O)Nc1ccc(Cl)c(Cl)c1,i,i,35,i,i,i
COC(=O)C1=C(C(=O)c2ccc(C)cc2)C(c2ccc(O)c(OC)c2)n2nnnc2N1 (stereo unspecified),i,i,60,i,i,i
CCN(CC)c1ccc(NS(=O)(=O)c2ccc(OC)cc2)cc1,i,i,32,i,i,i
COc1cc(C(=O)Nc2nnc(S(=O)(=O)N3CCCCCC3)s2)cc(OC)c1OC,i,i,i,i,nt,nt
Cc1cc2oc(=O)sc2cc1NS(=O)(=O)c1ccccc1,i,i,36,i,i,i
O=C(NC(=S)NNC(=O)[C@H]1C[C@@H]1c1ccccc1)c1ccc(F)cc1,i,i,i,i,nt,nt
NNc1nc2c(-c3ccc(Cl)cc3)nnn2c2ccccc12,i,i,i,nt,nt,nt
O=C(NNc1cccc(Cl)n1)Nc1cccc(Cl)c1,i,i,52,i,49,i
SMILES,PfGluPho inh,HKDC1 inhibitor,PfM18AAP inh-1,Neddyl block,PfM18AAP inh-2,CTSL1 confirm
COC1=CC(=O)c2ccccc2C1=O,i,i,nt,i,nt,nt
CCn1c(CSc2nc3ccccc3s2)nnc1SCC(=O)c1ccc(O)c(O)c1,i,i,49,i,30,i
CCc1ccc(S(=O)(=O)/N=C2\C=CC(=O)c3ccccc32)cc1,nt,nt,i,nt,nt,nt
O=c1nc(/C=C/c2ccc(O)c(O)c2)oc2ccccc12,i,i,63,i,56,i
CCn1c(SCC(=O)c2ccc(O)c(O)c2)nnc1-c1ccccc1,i,i,41,i,i,i
Cc1cccc(C(=O)NC(=S)NNC(=O)c2cccs2)c1,i,i,33,i,i,i
O=C(NCCCc1ccccc1)c1ccc(-n2cncn2)c([N+](=O)[O-])c1,i,i,nt,i,nt,nt
O=C(O)c1ccc(N/N=C2/CCCc3ccccc32)cc1,i,i,34,i,i,i
COc1cccc(CNc2nnnn2C)c1,i,i,i,i,nt,nt
CN1/C(=C\C(=O)COC(=O)c2ccc(O)c(O)c2)C(C)(C)c2ccccc21,i,i,45,nt,i,i
CCCn1c(-c2ccc(F)cc2)n[nH]c1=S,i,i,35,i,i,i
COc1ccc(Cc2nnc(N/N=C/c3ccc(O)cc3O)[nH]c2=O)cc1OC,i,i,39,i,46,i
